Measurements: ChEMBL document CHEMBL1141674, “Effects of 3-(4'-geranyloxy-3'-methoxyphenyl)-2-trans propenoic acid and its ester derivatives on biofilm formation by two oral pathogens, Porphyromonas gingivalis and Streptococcus mutans” (2008)
Converted amounts (≈) assume the structure as drawn. The source made the active and inactive calls. No cut-off for these calls is given here.

Columns and labels:
Porphyromonas gingivalis [1] = test: Antimicrobial activity against Porphyromonas gingivalis ATCC 33277 assessed as bacterial growth at 62.5 ug/ml after 4 hrs by XTT assay relative to control; type: functional; conditions: in the assay text read “after 48 hrs by absorbance at 660 nm” for “after 4 hrs by XTT assay”
Porphyromonas gingivalis [2] = test: Antimicrobial activity against Porphyromonas gingivalis ATCC 33277 assessed as bacterial growth at 125 ug/ml after 4 hrs by XTT assay relative to control; type: functional; conditions: in the assay text read “after 48 hrs by absorbance at 660 nm” for “after 4 hrs by XTT assay”
Porphyromonas gingivalis [3] = test: Antimicrobial activity against Porphyromonas gingivalis ATCC 33277 assessed as bacterial growth at 3.9 ug/ml after 4 hrs by XTT assay relative to control; type: functional
Method in brief: (§1)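 P. gingivalis biofilms were pre-grown for 48 h (24 h THB-HK culture diluted to OD660 0.07, 37 °C, anaerobic). They were then exposed to compound dilutions for 4 h at 37 °C under anaerobiosis. Viability was read by XTT reduction: fresh reagent of 12.5 parts XTT (1 mg/ml stock in PBS) to 1 part menadione (1 mM stock in acetone), 1 h at 37 °C, A490.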

Streptococcus mutans [4] = test: Antimicrobial activity against Streptococcus mutans ATCC 25175 assessed as effect on bacterial growth after 4 hrs by XTT assay relative to control; type: functional, organism-based
Porphyromonas gingivalis [5] = test: Antimicrobial activity against Porphyromonas gingivalis ATCC 33277 assessed as bacterial growth at 31.2 ug/ml after 48 hrs by absorbance at 660 nm relative to control
Porphyromonas gingivalis [6] = test: Antimicrobial activity against Porphyromonas gingivalis ATCC 33277 assessed as bacterial growth at 15.6 ug/ml after 4 hrs by XTT assay relative to control; type: functional; conditions: in the assay text read “after 48 hrs by absorbance at 660 nm” for “after 4 hrs by XTT assay”
Porphyromonas gingivalis [7] = test: Antimicrobial activity against Porphyromonas gingivalis ATCC 33277 assessed as bacterial growth at 7.8 ug/ml after 4 hrs by XTT assay relative to control; type: functional; method in brief: as §1
Porphyromonas gingivalis [8] = test: Antimicrobial activity against Porphyromonas gingivalis ATCC 33277 assessed as bacterial growth at 62.5 ug/ml after 48 hrs by absorbance at 660 nm relative to control
Porphyromonas gingivalis [9] = test: Antimicrobial activity against Porphyromonas gingivalis ATCC 33277 assessed as bacterial growth at 31.2 ug/ml after 4 hrs by XTT assay relative to control; type: functional; conditions: in the assay text read “after 48 hrs by absorbance at 660 nm” for “after 4 hrs by XTT assay”
Porphyromonas gingivalis [10] = test: Antimicrobial activity against Porphyromonas gingivalis ATCC 33277 assessed as bacterial growth at 125 ug/ml after 48 hrs by absorbance at 660 nm relative to control
Porphyromonas gingivalis [11] = test: Antimicrobial activity against Porphyromonas gingivalis ATCC 33277 assessed as inhibition of biofilm formation at 31.3 ug/ml after 48 hrs; type: functional; parameters: scale not given: the % may be the effect or the level left
Method in brief: (§2)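 A 24 h P. gingivalis culture in THB-HK was diluted to OD660 0.07 and mixed 1:1 with serial compound dilutions in THB-HK; untreated wells served as controls. Plates were held 48 h at 37 °C anaerobically and growth was read at A660. Washed biofilms were stained with 0.04% crystal violet for 15 min, eluted with 95% ethanol and read at A550. Triplicates; mean ± SD of two independent experiments.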

Streptococcus mutans [12] = test: Antimicrobial activity against Streptococcus mutans ATCC 25175 assessed as inhibition of biofilm formation at 3.9 ug/ml after 48 hrs; type: functional, organism-based
Porphyromonas gingivalis [13] = test: Antimicrobial activity against Porphyromonas gingivalis ATCC 33277 assessed as bacterial growth at 15.6 ug/ml after 48 hrs by absorbance at 660 nm relative to control
Porphyromonas gingivalis [14] = test: Antimicrobial activity against Porphyromonas gingivalis ATCC 33277 assessed as inhibition of biofilm formation after 48 hrs; type: functional; conditions: ATCC 33277, 48 h; method in brief: as §2
Streptococcus mutans [15] = test: Antimicrobial activity against Streptococcus mutans ATCC 25175 assessed as inhibition of biofilm formation after 48 hrs; type: functional; conditions: ATCC 25175, 48 h

Structure (SMILES): COc1cc(/C=C/C(=O)OC2=CC(=O)c3ccccc3C2=O)ccc1OC/C=C(\C)CCC=C(C)C
- Activity (Porphyromonas gingivalis [1]): 16%
- Activity (Porphyromonas gingivalis [2]): 17%
- Activity (Porphyromonas gingivalis [3]): 110%
- Activity (Streptococcus mutans [4]): inactive
- Activity (Porphyromonas gingivalis [5]): 34%
- Activity (Porphyromonas gingivalis [6]): 105%
- Activity (Porphyromonas gingivalis [7]): 124%

Structure (SMILES): COC(=O)c1ccc(OC(=O)/C=C/c2ccc(OC/C=C(\C)CCC=C(C)C)c(OC)c2)c(OC)c1
- Activity (Porphyromonas gingivalis [3]): 98%
- Activity (Streptococcus mutans [4]): inactive
- Activity (Porphyromonas gingivalis [8]): 49%
- Activity (Porphyromonas gingivalis [9]): 72%
- Activity (Porphyromonas gingivalis [6]): 76%
- Activity (Porphyromonas gingivalis [10]): 40%
- Activity (Porphyromonas gingivalis [7]): 87%

Structure (SMILES): COc1cc(/C=C/C(=O)O)ccc1OC/C=C(\C)CCC=C(C)C
- Activity (Porphyromonas gingivalis [1]): 9%
- Activity (Porphyromonas gingivalis [2]): 13%
- Activity (Porphyromonas gingivalis [3]): 81%
- Activity (Streptococcus mutans [4]): inactive
- Activity (Porphyromonas gingivalis [11]): 80%
- Activity (Streptococcus mutans [12]): Active
- Activity (Porphyromonas gingivalis [9]): 15%
- Activity (Porphyromonas gingivalis [7]): 68%
- Activity (Porphyromonas gingivalis [13]): 34%

Structure (SMILES): COc1cc(/C=C/C(=O)Oc2ccccc2OC)ccc1OC/C=C(\C)CCC=C(C)C
- Activity (Porphyromonas gingivalis [1]): 25%
- Activity (Porphyromonas gingivalis [2]): 32%
- Activity (Porphyromonas gingivalis [3]): 61%
- Activity (Streptococcus mutans [4]): inactive
- Activity (Porphyromonas gingivalis [9]): 28%
- Activity (Porphyromonas gingivalis [6]): 22%
- Activity (Porphyromonas gingivalis [7]): 25%

Structure (SMILES): O=C1C=C(O)C(=O)c2ccccc21 [LAWSONE]
- Activity (Porphyromonas gingivalis [1]): 79%
- Activity (Porphyromonas gingivalis [3]): 103%
- Activity (Streptococcus mutans [4]): inactive
- Activity (Porphyromonas gingivalis [9]): 86%
- Activity (Porphyromonas gingivalis [6]): 92%
- Activity (Porphyromonas gingivalis [10]): 49%
- Activity (Porphyromonas gingivalis [7]): 100%

Structure (SMILES): Oc1ccc(O)cc1 [HYDROQUINONE]
- Activity (Porphyromonas gingivalis [1]): 13%
- Activity (Porphyromonas gingivalis [3]): 45%
- Activity (Streptococcus mutans [4]): inactive
- Activity (Porphyromonas gingivalis [9]): 17%
- Activity (Porphyromonas gingivalis [6]): 15%
- Activity (Porphyromonas gingivalis [10]): 14%
- Activity (Porphyromonas gingivalis [7]): 27%

Structure (SMILES): N=C(NCCCCCCNC(=N)NC(=N)Nc1ccc(Cl)cc1)NC(=N)Nc1ccc(Cl)cc1 [CHLORHEXIDINE]
- MIC (Porphyromonas gingivalis [14]): 6 µM (≈ 3.03 µg/mL)
- MIC (Streptococcus mutans [15]): 3 µM (≈ 1.52 µg/mL)
